# Reference: ChEMBL document CHEMBL1909614, “5-deoxyflavones with cytotoxic activity from Mimosa diplotricha” (2011)
# Test system: HT-29
# Assay: Antiproliferative activity against human HT-29 assessed as growth inhibition after 48 hrs by SRB assay
# Type: functional
# Settings: HT-29, 48 h
# How it was run: (§1)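 Cells kept in RPMI 1640 with 10% FBS, nonessential amino acids and penicillin/streptomycin, seeded and cultured overnight. Six wells fixed with 10% TCA at drug addition (T0). Compound exposure 48 h, then TCA fixation, 0.4% SRB in 1% acetic acid 10 min at room temperature, dye dissolved in 10 mM Tris base, OD 515 nm. Growth computed from T0, control and treated readings. GI50 is the concentration giving 50% growth inhibition. Doxorubicin served as positive control.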
row,GI50,Compound
1,> 10 µM,COc1ccc2c(c1O)COc1c-2oc2c(OC)c(OC)ccc2c1=O
2,0.12 µM,COc1cccc2c1C(=O)c1c(O)c3c(c(O)c1C2=O)C[C@@](O)(C(=O)CO)C[C@@H]3O[C@H]1C[C@H](N)[C@H](O)[C@H](C)O1 [DOXORUBICIN]

# Second part, the compound before the results:
row,Compound,GI50
1,COc1cc([C@H]2Oc3cc(-c4cc(=O)c5c(O)cc(O)cc5o4)ccc3O[C@@H]2CO)cc(OC)c1O,4.1 µM
2,COc1cc(O)c(-c2oc3c(OC)c(OC)ccc3c(=O)c2OC)cc1O [DIPLOTRIN A],> 10 µM
3,COc1ccc(-c2oc3c(OC)c(OC)ccc3c(=O)c2OC)cc1O [DIPLOTRIN B],7.5 µM
4,COc1ccc2c(=O)cc(-c3cc(OC)c(OC)cc3O)oc2c1 [DIPLOTRIN C],> 10 µM

# Test system: A549
# Assay: Antiproliferative activity against human A549 assessed as growth inhibition after 48 hrs by SRB assay
# Type: functional
# Settings: A549, 48 h
# How it was run: as §1
row,GI50,Compound
1,> 10 µM,COc1ccc2c(c1O)COc1c-2oc2c(OC)c(OC)ccc2c1=O
2,0.27 µM,COc1cccc2c1C(=O)c1c(O)c3c(c(O)c1C2=O)C[C@@](O)(C(=O)CO)C[C@@H]3O[C@H]1C[C@H](N)[C@H](O)[C@H](C)O1 [DOXORUBICIN]

# Further lines, the compound ahead of its results:
row,Compound,GI50
1,COc1cc([C@H]2Oc3cc(-c4cc(=O)c5c(O)cc(O)cc5o4)ccc3O[C@@H]2CO)cc(OC)c1O,20.3 µM
2,COc1cc(O)c(-c2oc3c(OC)c(OC)ccc3c(=O)c2OC)cc1O [DIPLOTRIN A],> 10 µM
3,COc1ccc(-c2oc3c(OC)c(OC)ccc3c(=O)c2OC)cc1O [DIPLOTRIN B],2.7 µM
4,COc1ccc2c(=O)cc(-c3cc(OC)c(OC)cc3O)oc2c1 [DIPLOTRIN C],> 10 µM

# Test system: AGS
# Assay: Antiproliferative activity against human AGS assessed as growth inhibition after 48 hrs by SRB assay
# Type: functional
# Settings: not given
# How it was run: as §1
row,GI50,Compound
1,> 10 µM,COc1ccc2c(c1O)COc1c-2oc2c(OC)c(OC)ccc2c1=O
2,0.01 µM,COc1cccc2c1C(=O)c1c(O)c3c(c(O)c1C2=O)C[C@@](O)(C(=O)CO)C[C@@H]3O[C@H]1C[C@H](N)[C@H](O)[C@H](C)O1 [DOXORUBICIN]

# The next lines start with the compound.
row,Compound,GI50
1,COc1cc([C@H]2Oc3cc(-c4cc(=O)c5c(O)cc(O)cc5o4)ccc3O[C@@H]2CO)cc(OC)c1O,24.8 µM
2,COc1cc(O)c(-c2oc3c(OC)c(OC)ccc3c(=O)c2OC)cc1O [DIPLOTRIN A],> 10 µM
3,COc1ccc(-c2oc3c(OC)c(OC)ccc3c(=O)c2OC)cc1O [DIPLOTRIN B],1.7 µM
4,COc1ccc2c(=O)cc(-c3cc(OC)c(OC)cc3O)oc2c1 [DIPLOTRIN C],> 10 µM

# Test system: PC-3
# Assay: Antiproliferative activity against human PC3 assessed as growth inhibition after 48 hrs by SRB assay
# Type: functional
# Settings: PC-3, 48 h
# How it was run: as §1
row,GI50,Compound
1,> 10 µM,COc1ccc2c(c1O)COc1c-2oc2c(OC)c(OC)ccc2c1=O
2,0.09 µM,COc1cccc2c1C(=O)c1c(O)c3c(c(O)c1C2=O)C[C@@](O)(C(=O)CO)C[C@@H]3O[C@H]1C[C@H](N)[C@H](O)[C@H](C)O1 [DOXORUBICIN]

# The remaining lines, values behind:
row,Compound,GI50
1,COc1cc([C@H]2Oc3cc(-c4cc(=O)c5c(O)cc(O)cc5o4)ccc3O[C@@H]2CO)cc(OC)c1O,2.3 µM
2,COc1cc(O)c(-c2oc3c(OC)c(OC)ccc3c(=O)c2OC)cc1O [DIPLOTRIN A],> 10 µM
3,COc1ccc(-c2oc3c(OC)c(OC)ccc3c(=O)c2OC)cc1O [DIPLOTRIN B],20.8 µM
4,COc1ccc2c(=O)cc(-c3cc(OC)c(OC)cc3O)oc2c1 [DIPLOTRIN C],> 10 µM
